{"source": "paper PMC10155261", "about": "(European journal of medicinal chemistry, 2022)", "key": {"hLPA5 [1]": {"molecular_target": "T1, hLPA5 (Homo sapiens, UniProt Q9H1C0)", "T1 sequence (Q9H1C0 whole entry)": "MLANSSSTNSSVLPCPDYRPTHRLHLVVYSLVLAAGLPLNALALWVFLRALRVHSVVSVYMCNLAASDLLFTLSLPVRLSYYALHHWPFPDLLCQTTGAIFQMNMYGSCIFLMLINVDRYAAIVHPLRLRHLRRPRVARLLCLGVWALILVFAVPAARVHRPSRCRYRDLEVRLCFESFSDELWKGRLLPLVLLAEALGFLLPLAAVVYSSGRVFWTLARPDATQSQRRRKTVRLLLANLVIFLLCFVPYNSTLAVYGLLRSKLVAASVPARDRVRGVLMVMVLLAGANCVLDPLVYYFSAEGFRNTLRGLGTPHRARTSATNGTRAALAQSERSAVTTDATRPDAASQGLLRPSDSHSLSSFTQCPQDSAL", "assay": "LPA5 calcium mobilization assay", "type": "cell-based", "details": "for IC50, nM: RH7777-hLPA5 cells, against EC80 (30 nM) of hexadecyl LPA 16:0, mean ± SEM", "procedure,_shortened": "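RH7777-hLPA5 cells were plated on poly-D-lysine at 20,000 cells/well in 0.2% FBS medium for 18–20 h at 37 °C. They were loaded 45 min with Calcium 5 dye in HBSS, 20 mM HEPES and 2.5 mM probenecid, pH 7.4. Eight test-compound concentrations were pre-incubated for 15 min at 37 °C, then hexadecyl LPA 16:0 EC80 (30 nM) was added at 10 s. Fluorescence (485/525 nm) was read every 1 s for 90 s. IC50 came from a three-parameter logistic fit of RFU. Duplicate determinations; two or at least three independent experiments.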"}, "[2]": {"test_system": "CFA-induced nociceptive hypersensitivity in rats", "assay": "CFA-induced inflammatory pain model, von Frey mechanical nociception", "type": "in vivo, Sprague-Dawley rats", "details": "i.p."}, "LPA5 [3]": {"test_system": "LPA5", "details": "cAMP assay ref 31; cited from earlier work"}, "[4]": {"test_system": "CCI-induced mechanical allodynia in rats", "assay": "Chronic constriction injury", "type": "in vivo, Sprague-Dawley rats", "details": "i.p., 32 mg/kg"}, "hLPA5 [5]": {"molecular_target": "T1, hLPA5", "assay": "LPA5 TR-FRET Lance Ultra cAMP assay", "type": "cell-based", "details": "for fold less potent than 2: cAMP assay"}, "LPA5 [6]": {"test_system": "LPA5", "details": "read-out: IC50, binding to [^3H]LPA; literature value ref 8; cited from earlier work"}, "LPA5 [7]": {"test_system": "LPA5", "details": "SAR study of Kawamoto et al. ref 32; cited from earlier work"}}, "note": "Where two headings read alike, the source gives them in different places.", "data": [{"smiles": "COc1cc2c(C(=O)N3CCCCC3)cn(-c3cccc(C(=O)N(C)C)c3)c(=O)c2cc1OC", "note": "[Compound 51, 3-(6,7-Dimethoxy-1-oxo-4-(piperidine-1-carbonyl)isoquinolin-2(1H)-yl)-N,N-dimethylbenzamide]", "values": [{"measurement": "IC50, nM", "setting": "hLPA5 [1]", "result": "completely inactive"}]}, {"smiles": "COc1cc2c(C(=O)N3CCCCC3)cn(-c3noc4ccc(C)cc34)c(=O)c2cc1OC", "note": "[Compound 2, 6,7-Dimethoxy-2-(5-methylbenzo[d]isoxazol-3-yl)-4-(piperidine-1-carbonyl)isoquinolin-1(2H)-o-ne, reference compound]", "values": [{"measurement": "effect on CFA-induced nociceptive hypersensitivity", "setting": "[2]; 32 mg/kg", "result": "did not fully reverse the nociceptive hypersensitivity"}, {"measurement": "duration of effect in CFA model", "setting": "[2]; 65 and 66 at 17.8 mg/kg, 2 at 32 mg/kg", "result": "~ 2 h"}, {"measurement": "IC50", "setting": "LPA5 [3]", "result": 38, "unit": "nM"}, {"measurement": "antinociceptive effect in CCI model", "setting": "[4]", "result": "full antinociceptive effects"}]}, {"smiles": "COc1cc2c(C(=O)N3CCC(C#N)CC3)cn(-c3cccc(N(C)C)c3)c(=O)c2cc1OC", "note": "[Compound 24, 1-(2-(3-(Dimethylamino)phenyl)-6,7-dimethoxy-1-oxo-1,2-dihydroisoquinoline-4-carbonyl)piper-idine-4-carbonitrile]", "values": [{"measurement": "IC50", "setting": "hLPA5 [5]", "result": "2100 ± 300", "unit": "nM"}, {"measurement": "fold less potent than 2", "setting": "hLPA5 [5]", "result": "4 – 10 fold"}]}, {"smiles": "COc1cc2c(C(=O)N3CCC3)cn(-c3cccc(N(C)C)c3)c(=O)c2cc1OC", "note": "[Compound 13, 4-(Azetidine-1-carbonyl)-2-(3-(dimethylamino)phenyl)-6,7-dimethoxyisoquinolin-1(2H)-one]", "values": [{"measurement": "IC50, nM", "setting": "hLPA5 [1]", "result": "inactive"}]}, {"smiles": "COc1cc2c(C(=O)N(C)C)cn(-c3cccc(N(C)C)c3)c(=O)c2cc1OC", "note": "[Compound 10, 2-(3-(Dimethylamino)phenyl)-6,7-dimethoxy-N,N-dimethyl-1-oxo-1,2-dihydroisoquinoline-4-car-boxamide]", "values": [{"measurement": "IC50, nM", "setting": "hLPA5 [1]", "result": "inactive"}]}, {"smiles": "COc1cc2c(C(=O)N3CCCCC3)cn(-c3ccc4ccn(C)c4c3)c(=O)c2cc1OC", "note": "[Compound 58, 6,7-Dimethoxy-2-(1-methyl-1H-indol-6-yl)-4-(piperidine-1-carbonyl)isoquinolin-1(2H)-one]", "values": [{"measurement": "potency difference between cAMP and calcium mobilization assays", "setting": "hLPA5 [5]", "result": 7.2, "unit": "fold"}]}, {"smiles": "COc1cc2c(C(=O)N3CCCCC3)cn(-c3ccc4occ(C)c4c3)c(=O)c2cc1OC", "note": "[Compound 56, 6,7-Dimethoxy-2-(3-methylbenzofuran-5-yl)-4-(piperidine-1-carbonyl)isoquinolin-1(2H)-one]", "values": [{"measurement": "potency difference between cAMP and calcium mobilization assays", "setting": "hLPA5 [5]", "result": 3.9, "unit": "fold"}]}, {"smiles": "COc1cc2c(=O)n(-c3cccc(N(C)C)c3)cc(C(=O)N3CCC(F)CC3)c2cc1OCc1ccccn1", "note": "[Compound 45, 2-(3-(Dimethylamino)phenyl)-4-(4-fluoropiperidine-1-carbonyl)-7-methoxy-6-(pyridin-2-ylmeth-oxy)isoquinolin-1(2H)-one]", "values": [{"measurement": "IC50, nM", "setting": "hLPA5 [1]", "result": "total loss of activity"}]}, {"smiles": "CN(C)c1cccc(-n2cc(C(=O)N3CCC(F)CC3)c3ccccc3c2=O)c1", "note": "[Compound 34, 2-(3-(Dimethylamino)phenyl)-4-(4-fluoropiperidine-1-carbonyl)isoquinolin-1(2H)-one]", "values": [{"measurement": "IC50, nM", "setting": "hLPA5 [1]", "result": "total loss of potency"}]}, {"smiles": "C#CC1CCN(C(=O)c2cn(-c3cccc(N(C)C)c3)c(=O)c3cc(OC)c(OC)cc23)CC1", "note": "[Compound 26, 2-(3-(Dimethylamino)phenyl)-4-(4-ethynylpiperidine-1-carbonyl)-6,7-dimethoxyisoquinolin-1(2-H)-one]", "values": [{"measurement": "IC50", "setting": "hLPA5 [5]", "result": "890 ± 100", "unit": "nM"}, {"measurement": "fold less potent than 2", "setting": "hLPA5 [5]", "result": "4 – 10 fold"}, {"measurement": "fold more potent than the unsubstituted piperidine 15", "setting": "hLPA5 [1]; calcium assay", "result": "~ 2 fold"}]}, {"smiles": "CCCCCCCCCCCCCCCCOC[C@@H](O)COP(=O)(O)O", "note": "[hexadecyl LPA 16:0, reference compound]", "values": [{"measurement": "potency difference between cAMP and calcium mobilization assays", "setting": "hLPA5 [5]", "result": "about 6 fold"}, {"measurement": "IC50", "setting": "LPA5 [6]", "result": 7.5, "unit": "nM"}]}, {"smiles": "COc1cc2c(C(=O)N(C)Cc3ccncc3)cn(-c3cccc(N(C)C)c3)c(=O)c2cc1OC", "note": "[Compound 11, 2-(3-(Dimethylamino)phenyl)-6,7-dimethoxy-N-methyl-1-oxo-N-(pyridin-4-ylmethyl)-1,2-dihydr-oisoquinoline-4-carboxamide]", "values": [{"measurement": "IC50, nM", "setting": "hLPA5 [1]", "result": "inactive"}]}, {"smiles": "CCN1CCc2ccc(-n3cc(C(=O)N4CCC(F)CC4)c4cc(OC)c(OC)cc4c3=O)cc21", "note": "[Compound 3, 2-(1-Ethylindolin-6-yl)-4-(4-fluoropiperidine-1-carbonyl)-6,7-dimethoxyisoquinolin-1(2H)-one, reference compound]", "values": [{"measurement": "fold less potent than 2", "setting": "hLPA5 [1]; in both calcium mobilization and cAMP assays", "result": "2–3 fold"}, {"measurement": "IC50", "setting": "LPA5 [7]", "result": 120, "unit": "nM"}]}, {"smiles": "COc1cc2c(C(=O)N3CCC(F)CC3)cn(-c3cccc(N(C)C)c3)c(=O)c2cc1OC", "note": "[Compound 23, 2-(3-(Dimethylamino)phenyl)-4-(4-fluoropiperidine-1-carbonyl)-6,7-dimethoxyisoquinolin-1(2H-)-one]", "values": [{"measurement": "fold less potent than 2", "setting": "hLPA5 [5]", "result": "4 – 10 fold"}]}, {"smiles": "COc1cc2c(C(=O)N3CCCC3)cn(-c3cccc(N(C)C)c3)c(=O)c2cc1OC", "note": "[Compound 14, 2-(3-(Dimethylamino)phenyl)-6,7-dimethoxy-4-(pyrrolidine-1-carbonyl)isoquinolin-1(2H)-one]", "values": [{"measurement": "IC50, nM", "setting": "hLPA5 [1]", "result": "inactive"}]}, {"smiles": "COc1cc2c(=O)n(-c3cccc(N(C)C)c3)cc(C(=O)N3CCC(F)CC3)c2cc1OCc1cccc2ccccc12", "note": "[Compound 44, 2-(3-(Dimethylamino)phenyl)-4-(4-fluoropiperidine-1-carbonyl)-7-methoxy-6-(naphthalen-1-ylm-ethoxy)isoquinolin-1(2H)-one]", "values": [{"measurement": "IC50, nM", "setting": "hLPA5 [1]", "result": "total loss of activity"}]}, {"smiles": "COc1cc2c(C(=O)N3CCCCC3)cn(-c3cccc(C(N)=O)c3)c(=O)c2cc1OC", "note": "[Compound 50, 3-(6,7-Dimethoxy-1-oxo-4-(piperidine-1-carbonyl)isoquinolin-2(1H)-yl)benzamide]", "values": [{"measurement": "IC50, nM", "setting": "hLPA5 [1]", "result": "completely inactive"}]}, {"smiles": "COc1cc2c(C(=O)N3CCC(F)CC3)cn(-c3ccc4occ(C)c4c3)c(=O)c2cc1OC", "note": "[Compound 64, 4-(4-Fluoropiperidine-1-carbonyl)-6,7-dimethoxy-2-(3-methylbenzofuran-5-yl)isoquinolin-1(2H)-one]", "values": [{"measurement": "fold less potent than 3 and 66", "setting": "hLPA5 [1]; calcium assay", "result": "~ 4 fold"}]}]}
